Experimental data taken from ChEMBL document CHEMBL3259770, “Structure-activity relationship studies of the tricyclic indoline resistance-modifying agent” (J Med Chem, 2014).
Values after ≈ are worked out from the molar mass of the structure shown.

Key:
Staphylococcus aureus [1] = assay: Antibacterial activity against methicillin-resistant Staphylococcus aureus ATCC BAA-44 after overnight incubation by broth microdilution assay in presence of 4 ug/ml amoxicillin and 2 ug/ml clavulanic acid; format: functional
In short: (§1)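 Resensitization screen: compound from a 5 mg/mL DMSO stock, 2-fold serially diluted in MHB from 32 μg/mL final. Antibiotic was held at its CLSI-susceptible level: amoxicillin/clavulanic acid 4/2 μg/mL, cefazolin 8 μg/mL, meropenem 4 μg/mL. Final MRSA inoculum OD600 0.001, overnight at 37 °C with shaking. MRC was the concentration giving no visible overnight growth.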

[2] = Hemolytic activity in human RBC at 64 ug/ml after 1 hr relative to control; format: ADME, cell-based, Erythrocyte; settings: red blood cells, read-out: Activity
In short: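 Freshly drawn heparinized human blood centrifuged; RBCs washed three times in D-PBS and diluted to 1% of original pellet volume. Compound in DMSO added to final 64, 16 and 4 μg/mL. Incubated at 37 °C for 1 h with shaking, then centrifuged; supernatant hemoglobin read at 415 nm. Percent hemolysis taken against 1% Triton X-100 (100%) with DMSO as negative control. Triplicate; run within 3 h of the draw.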

Staphylococcus aureus [3] = assay: Antibacterial activity against methicillin-resistant Staphylococcus aureus ATCC BAA-44 after 18 hrs by checkerboard test in presence of cefazolin; format: functional
In short: (§2)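 Checkerboard synergy test in MHB, plates in duplicate. Compound was 2-fold diluted across the rows (8 to 0.016 μg/mL). […] Final inoculum OD600 0.001, 37 °C with shaking, 18 h. FICI was taken as FICA + FICB, each the MIC in combination over the MIC alone.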

Staphylococcus aureus [4] = assay: Antibacterial activity against methicillin-sensitive Staphylococcus aureus ATCC 25923 after 18 hrs by broth microdilution assay; format: functional; settings: ATCC 25923, 18 h
In short: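 CLSI broth microdilution in Mueller–Hinton broth. Day culture (OD600 0.15–0.4) diluted to OD600 0.002, then 2-fold on addition to wells, giving a final inoculum of OD600 0.001.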

Staphylococcus aureus [5] = assay: Antibacterial activity against methicillin-resistant Staphylococcus aureus ATCC BAA-44 after 18 hrs by broth microdilution assay; format: functional; settings: ATCC BAA-44, 18 h
In short: (§3)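 Day culture (OD600 0.15–0.4) diluted to OD600 0.002, then 2-fold on plating for a final inoculum of OD600 0.001. Plates were incubated at 37 °C with shaking for 18 h before reading growth.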

[6] = Ratio of hemolytic activity in human RBC to antibacterial activity against methicillin-resistant Staphylococcus aureus ATCC BAA-44 in presence of 4 ug/ml amoxicillin and 2 ug/ml clavulanic acid
Staphylococcus aureus [7] = assay: Antibacterial activity against methicillin-resistant Staphylococcus aureus ATCC 33592 after 18 hrs by broth microdilution assay; format: functional; settings: ATCC 33592, 18 h; in short: as §3
Staphylococcus aureus [8] = assay: Antibacterial activity against methicillin-resistant Staphylococcus aureus ATCC BAA-44 after overnight incubation by broth microdilution assay in presence of 8 ug/ml cefazolin; format: functional; in short: as §1
Staphylococcus aureus [9] = assay: Antibacterial activity against methicillin-resistant Staphylococcus aureus ATCC 33592 after overnight incubation by broth microdilution assay in presence of 4 ug/ml meropenem; format: functional; in short: as §1
[10] = Cytotoxicity against human HeLa cells after 24 hrs by CellTiter-Glo assay; format: cell-based
In short: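 HeLa cells seeded at 20 000 cells/well in DMEM with 10% FCS and 1% penicillin/streptomycin, grown 16 h at 37 °C, 5% CO2. Medium renewed, then compound added in DMSO to final 0.5–32 μg/mL, triplicate series. After 24 h at 37 °C, plates equilibrated to room temperature and viability read by CellTiter-Glo luminescence.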

[11] = Ratio of hemolytic activity in human RBC to antibacterial activity against methicillin-resistant Staphylococcus aureus ATCC 33592 in presence of 4 ug/ml meropenem
Staphylococcus aureus [12] = assay: Antibacterial activity against methicillin-resistant Staphylococcus aureus ATCC BAA-44 after 18 hrs by checkerboard test in presence of amoxicillin/clavulanic acid; format: functional; in short: as §2
Staphylococcus aureus [13] = assay: Antibacterial activity against methicillin-resistant Staphylococcus aureus ATCC 33592 after 18 hrs by checkerboard test in presence of meropenem; format: functional; in short: as §2
[14] = Ratio of hemolytic activity in human RBC to antibacterial activity against methicillin-resistant Staphylococcus aureus ATCC BAA-44 in presence of 8 ug/ml cefazolin

Structure (SMILES): C=C1CCC[C@@H]2Nc3c(F)cc(Br)cc3[C@]12CCNS(=O)(=O)c1ccc(Br)cc1
- MRC (Staphylococcus aureus [1]): 1 µg/mL
- hemolysis at 1 h, 64 ug/ml [2]: < 2%
- fractional inhibitory concentration index (FICI) (Staphylococcus aureus [3]): 0.0156
- MIC (Staphylococcus aureus [4]): > 64 µg/mL
- MIC (Staphylococcus aureus [5]): > 64 µg/mL
- Ratio [6]: 64
- MIC (Staphylococcus aureus [7]): > 64 µg/mL
- MRC (Staphylococcus aureus [8]): 1 µg/mL
- MRC (Staphylococcus aureus [9]): 1 µg/mL
- GI50 at 24 h [10]: 22 µg/mL (≈ 40.4 µM)
- Ratio [11]: 64
- fractional inhibitory concentration index (FICI) (Staphylococcus aureus [12]): 0.0315
- fractional inhibitory concentration index (FICI) (Staphylococcus aureus [13]): 0.0315
- Ratio [14]: 64
